Reference: ChEMBL document CHEMBL1142193, “Dual targeting of GyrB and ParE by a novel aminobenzimidazole class of antibacterial compounds” (2007)
In brackets after ≈: the same amount, converted by molar mass. Activity calls are given as the source filed them. The rule behind the calls is not given here.

Experiments:
Assay type in all cases: functional
Staphylococcus aureus [1] = experiment: Inhibition of RNA synthesis in Staphylococcus aureus ATCC 29213 assessed as [3H]uridine incorporation
Method in brief: (§1)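 Log-phase cells exposed in duplicate to compound at 5x MIC; labelled-precursor uptake measured over 15 min, stopped with 10% trichloroacetic acid. Incorporation expressed as percent of untreated control (taken as 100%).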

Staphylococcus aureus [2] = experiment: Inhibition of protein synthesis in Staphylococcus aureus ATCC 29213 assessed as [3H]aminoacid incorporation
Staphylococcus aureus [3] = experiment: Antibacterial activity against Staphylococcus aureus ATCC 29213 without plasmid
Staphylococcus aureus [4] = experiment: Antibacterial activity against Staphylococcus aureus ATCC 29213 carrying plasmid expressing wild type GyrB
Staphylococcus aureus [5] = experiment: Antibacterial activity against Staphylococcus aureus ATCC 29213 carrying plasmid expressing GyrB T173N mutant
Staphylococcus aureus [6] = experiment: Antibacterial activity against Staphylococcus aureus ATCC 29213 carrying plasmid expressing GyrB T173I mutant
Staphylococcus aureus [7] = experiment: Antibacterial activity against Staphylococcus aureus ATCC 29213 carrying plasmid expressing GyrB R144I mutant
Staphylococcus aureus [8] = experiment: Antibacterial activity against Staphylococcus aureus ATCC 29213 with GyrB T173N mutation without plasmid
Staphylococcus aureus [9] = experiment: Antibacterial activity against Staphylococcus aureus ATCC 29213 with GyrB T173I mutation without plasmid
Staphylococcus aureus [10] = experiment: Antibacterial activity against Staphylococcus aureus ATCC 29213 with GyrB R144I mutation without plasmid
Staphylococcus aureus [11] = experiment: Antibacterial activity against Staphylococcus aureus ATCC 29213 after 18 to 20 hrs
Method in brief: (§2)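 MICs followed CLSI guidelines. Strains were grown overnight at 35°C on solid medium. Inocula were prepared with a Prompt system. Compounds were serially diluted twofold in 100% DMSO at 200x and diluted 1:200 into medium, for a final 0.5% DMSO. Plates were incubated at 35°C for 18 to 20 h and read visually. A twofold MIC variation was taken as assay error.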

Staphylococcus aureus [12] = experiment: Antibacterial activity against Staphylococcus aureus ATCC 29213 with GyrB T173N mutation after 18 to 20 hrs; method in brief: as §2
Staphylococcus aureus [13] = experiment: Antibacterial activity against Staphylococcus aureus ATCC 29213 with GyrB T173I mutation after 18 to 20 hrs; method in brief: as §2
Staphylococcus aureus [14] = experiment: Antibacterial activity against novobiocin-resistant Staphylococcus aureus ATCC 29213 with GyrB R144I mutation after 18 to 20 hrs; method in brief: as §2
Staphylococcus aureus [15] = experiment: Antibacterial activity against Staphylococcus aureus ATCC 29213 with GyrB T173N and GrlB T166A mutation after 18 to 20 hrs; method in brief: as §2
Staphylococcus aureus [16] = experiment: Antibacterial activity against Staphylococcus aureus ATCC 29213 with GyrB T173I and GrlB T166A mutation after 18 to 20 hrs; method in brief: as §2
Streptococcus pneumoniae [17] = experiment: Antibacterial activity against Streptococcus pneumoniae ATCC BAA-255 after 18 to 20 hrs; method in brief: as §2
Streptococcus pneumoniae [18] = experiment: Antibacterial activity against novobiocin-resistant Streptococcus pneumoniae ATCC BAA-255 with GyrB S127L mutation after 18 to 20 hrs; method in brief: as §2
Streptococcus pneumoniae [19] = experiment: Antibacterial activity against Streptococcus pneumoniae ATCC BAA-255 with ParE T172A mutation after 18 to 20 hrs; method in brief: as §2
Streptococcus pneumoniae [20] = experiment: Antibacterial activity against Streptococcus pneumoniae ATCC BAA-255 with ParE T172I mutation after 18 to 20 hrs; method in brief: as §2
Streptococcus pneumoniae [21] = experiment: Antibacterial activity against Streptococcus pneumoniae ATCC BAA-255 with GyrB T172A and ParE T172A mutation after 18 to 20 hrs; method in brief: as §2
Enterococcus faecalis [22] = experiment: Antibacterial activity against Enterococcus faecalis ATCC 29212 after 18 to 20 hrs; method in brief: as §2
Enterococcus faecalis [23] = experiment: Antibacterial activity against Enterococcus faecalis ATCC 29212 with ParE T169A mutation after 18 to 20 hrs; method in brief: as §2
Enterococcus faecalis [24] = experiment: Antibacterial activity against Enterococcus faecalis ATCC 29212 with GyrB T167A mutation after 18 to 20 hrs; method in brief: as §2
Enterococcus faecalis [25] = experiment: Antibacterial activity against Enterococcus faecalis ATCC 29212 with GyrB T167I mutation after 18 to 20 hrs; method in brief: as §2
Enterococcus faecalis [26] = experiment: Antibacterial activity against Enterococcus faecalis ATCC 29212 with GyrB T167I and ParE T169A mutation after 18 to 20 hrs; method in brief: as §2
Enterococcus faecalis [27] = experiment: Antibacterial activity against Enterococcus faecalis ATCC 29212 with GyrB T167A and ParE T169A mutation after 18 to 20 hrs; method in brief: as §2
Haemophilus influenzae [28] = experiment: Antibacterial activity against Haemophilus influenzae ATCC 51907 after 18 to 20 hrs; method in brief: as §2
Haemophilus influenzae [29] = experiment: Antibacterial activity against novobiocin-resistant Haemophilus influenzae ATCC 51907 with GyrB R140C mutation after 18 to 20 hrs; method in brief: as §2
Haemophilus influenzae [30] = experiment: Antibacterial activity against novobiocin-resistant Haemophilus influenzae ATCC 51907 with GyrB R140H mutation after 18 to 20 hrs; method in brief: as §2
Haemophilus influenzae [31] = experiment: Antibacterial activity against novobiocin-resistant Haemophilus influenzae ATCC 51907 with GyrB R140L mutation after 18 to 20 hrs; method in brief: as §2
Haemophilus influenzae [32] = experiment: Antibacterial activity against Haemophilus influenzae ATCC 51907 with GyrB T169I mutation after 18 to 20 hrs; method in brief: as §2
Staphylococcus aureus [33] = experiment: Inhibition of DNA synthesis in Staphylococcus aureus ATCC 29213 assessed as [3H]thymidine incorporation; method in brief: as §1

| Compound | Activity (Staphylococcus aureus [1]) | Activity (Staphylococcus aureus [2]) | MIC (Staphylococcus aureus [3]) [µg/mL] | MIC (Staphylococcus aureus [4]) [µg/mL] | MIC (Staphylococcus aureus [5]) [µg/mL] | MIC (Staphylococcus aureus [6]) [µg/mL] | MIC (Staphylococcus aureus [7]) [µg/mL] | MIC (Staphylococcus aureus [8]) [µg/mL] | MIC (Staphylococcus aureus [9]) [µg/mL] | MIC (Staphylococcus aureus [10]) [µg/mL] | MIC (Staphylococcus aureus [11]) [µg/mL] | MIC (Staphylococcus aureus [12]) [µg/mL] | MIC (Staphylococcus aureus [13]) [µg/mL] | MIC (Staphylococcus aureus [14]) [µg/mL] | MIC (Staphylococcus aureus [15]) [µg/mL] | MIC (Staphylococcus aureus [16]) [µg/mL] | MIC (Streptococcus pneumoniae [18]) [µg/mL] | MIC (Streptococcus pneumoniae [19]) [µg/mL] | MIC (Streptococcus pneumoniae [21]) [µg/mL] | MIC (Enterococcus faecalis [22]) [µg/mL] | other results |
| --- | --- | --- | --- | --- | --- | --- | --- | --- | --- | --- | --- | --- | --- | --- | --- | --- | --- | --- | --- | --- | --- |
| CO[C@H]1/C=C/O[C@@]2(C)Oc3c(C)c(O)c4c(O)c(c(/C=N/N5CCN(C)CC5)c(O)c4c3C2=O)NC(=O)/C(C)=C\C=C\[C@H](C)[C@H](O)[C@@H](C)[C@@H](O)[C@@H](C)[C@H](OC(C)=O)[C@@H]1C | Active | Active | – | – | – | – | – | – | – | – | – | – | – | – | – | – | – | – | – | – | – |
| CO[C@@H]1[C@@H](OC(N)=O)[C@@H](O)[C@H](Oc2ccc3c(O)c(NC(=O)c4ccc(O)c(CC=C(C)C)c4)c(=O)oc3c2C)OC1(C)C [NOVOBIOCIN] | – | – | 0.13 (≈ 0.212 µM) | 0.13 (≈ 0.212 µM) | 0.13 (≈ 0.212 µM) | 0.5 (≈ 0.816 µM) | 8 (≈ 13.1 µM) | 0.25 (≈ 0.408 µM) | 2 (≈ 3.26 µM) | 8 (≈ 13.1 µM) | 0.13 (≈ 0.212 µM) | 0.25 (≈ 0.408 µM) | 1 (≈ 1.63 µM) | 8 (≈ 13.1 µM) | 0.25 (≈ 0.408 µM) | 2 (≈ 3.26 µM) | 8 (≈ 13.1 µM) | 0.5 (≈ 0.816 µM) | 4 (≈ 6.53 µM) | 8 (≈ 13.1 µM) | MIC (Streptococcus pneumoniae [17]): 0.5 µg/mL (≈ 0.816 µM); MIC (Streptococcus pneumoniae [20]): 0.5 µg/mL (≈ 0.816 µM); MIC (Enterococcus faecalis [23]): 8 µg/mL (≈ 13.1 µM); MIC (Enterococcus faecalis [24]): 16 µg/mL (≈ 26.1 µM); MIC (Enterococcus faecalis [25]): 32 µg/mL (≈ 52.2 µM); MIC (Enterococcus faecalis [26]): 16 µg/mL (≈ 26.1 µM); MIC (Enterococcus faecalis [27]): 16 µg/mL (≈ 26.1 µM); MIC (Haemophilus influenzae [28]): 0.064 µg/mL (≈ 0.104 µM); MIC (Haemophilus influenzae [29]): 8 µg/mL (≈ 13.1 µM); MIC (Haemophilus influenzae [30]): 4 µg/mL (≈ 6.53 µM); MIC (Haemophilus influenzae [31]): 4 µg/mL (≈ 6.53 µM); MIC (Haemophilus influenzae [32]): 0.25 µg/mL (≈ 0.408 µM) |
| O=C(O)c1cn(C2CC2)c2cc(N3CCNCC3)c(F)cc2c1=O [CIPROFLOXACIN] | inactive | inactive | 0.25 (≈ 0.754 µM) | 0.25 (≈ 0.754 µM) | 0.25 (≈ 0.754 µM) | 0.25 (≈ 0.754 µM) | 0.25 (≈ 0.754 µM) | 0.25 (≈ 0.754 µM) | 0.25 (≈ 0.754 µM) | 0.25 (≈ 0.754 µM) | 0.25 (≈ 0.754 µM) | 0.25 (≈ 0.754 µM) | 0.25 (≈ 0.754 µM) | 0.25 (≈ 0.754 µM) | 0.25 (≈ 0.754 µM) | 0.25 (≈ 0.754 µM) | 0.25 (≈ 0.754 µM) | 0.25 (≈ 0.754 µM) | 0.25 (≈ 0.754 µM) | 1 (≈ 3.02 µM) | Activity (Staphylococcus aureus [33]): Active; MIC (Enterococcus faecalis [23]): 1 µg/mL (≈ 3.02 µM); MIC (Enterococcus faecalis [24]): 0.5 µg/mL (≈ 1.51 µM); MIC (Enterococcus faecalis [25]): 1 µg/mL (≈ 3.02 µM); MIC (Enterococcus faecalis [26]): 0.5 µg/mL (≈ 1.51 µM); MIC (Enterococcus faecalis [27]): 0.5 µg/mL (≈ 1.51 µM); MIC (Haemophilus influenzae [28]): 0.004 µg/mL (≈ 0.0121 µM); MIC (Haemophilus influenzae [29]): 0.004 µg/mL (≈ 0.0121 µM); MIC (Haemophilus influenzae [30]): 0.004 µg/mL (≈ 0.0121 µM); MIC (Haemophilus influenzae [31]): 0.004 µg/mL (≈ 0.0121 µM); MIC (Haemophilus influenzae [32]): 0.004 µg/mL (≈ 0.0121 µM) |
